Source: ChEMBL document CHEMBL1132771, “Analogues of SB-203207 as inhibitors of tRNA synthetases” (Bioorg Med Chem Lett, 2000)
pIC50: −log10 of the molar value. In brackets after ≈: the same amount, converted by molar mass. Values belong to the molecule of their own block, whether it stands above or below them. Activity calls are given as the source filed them. The rule behind the calls is not given here.

Columns and labels:
Staphylococcus aureus [1] = experiment: Compound (100 uM) was evaluated for its inhibitory activity against VRS (valyl tRNA synthetase) from staphylococcus aureus WCUH29; no inhibition
[2] = biological target: T1, Isoleucine--tRNA ligase (Staphylococcus aureus) (UniProt P41972); experiment: Compound (100 uM) was evaluated for its inhibitory activity against Isoleucyl-tRNA synthetase from staphylococcus aureus WCUH29
T1 sequence (whole entry): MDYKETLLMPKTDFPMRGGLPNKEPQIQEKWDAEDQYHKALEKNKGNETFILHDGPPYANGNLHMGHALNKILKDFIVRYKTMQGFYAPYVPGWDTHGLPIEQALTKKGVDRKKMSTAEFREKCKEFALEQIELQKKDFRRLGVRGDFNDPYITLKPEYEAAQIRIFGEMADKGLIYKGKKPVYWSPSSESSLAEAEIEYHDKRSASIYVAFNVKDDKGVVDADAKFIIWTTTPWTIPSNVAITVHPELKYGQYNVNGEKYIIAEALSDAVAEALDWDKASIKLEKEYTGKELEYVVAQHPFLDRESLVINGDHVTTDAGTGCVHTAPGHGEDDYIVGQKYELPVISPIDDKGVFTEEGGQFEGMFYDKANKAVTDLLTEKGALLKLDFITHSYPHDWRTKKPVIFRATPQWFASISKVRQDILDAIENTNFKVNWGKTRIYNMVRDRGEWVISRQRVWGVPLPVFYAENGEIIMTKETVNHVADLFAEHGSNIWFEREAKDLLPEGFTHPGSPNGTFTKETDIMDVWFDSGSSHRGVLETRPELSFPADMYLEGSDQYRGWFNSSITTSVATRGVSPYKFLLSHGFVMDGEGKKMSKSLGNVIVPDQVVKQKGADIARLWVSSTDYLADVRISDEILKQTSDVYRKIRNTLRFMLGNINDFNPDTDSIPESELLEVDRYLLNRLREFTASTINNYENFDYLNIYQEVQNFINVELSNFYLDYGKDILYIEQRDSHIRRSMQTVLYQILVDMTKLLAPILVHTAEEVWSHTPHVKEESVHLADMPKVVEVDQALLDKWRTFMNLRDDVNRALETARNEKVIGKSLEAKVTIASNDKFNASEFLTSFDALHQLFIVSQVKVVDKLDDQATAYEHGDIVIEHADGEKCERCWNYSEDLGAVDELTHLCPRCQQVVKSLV

[3] = biological target: T2, Isoleucyl-tRNA synthetase (Rattus norvegicus, UniProt O35880); experiment: Compound was evaluated for its inhibitory activity against Isoleucyl-tRNA synthetase from rat liver
T2 sequence (O35880 whole entry): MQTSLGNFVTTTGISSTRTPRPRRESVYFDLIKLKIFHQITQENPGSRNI

[4] = system: Leucine--tRNA ligase (Staphylococcus aureus); experiment: Compound (100 uM) was evaluated for its inhibitory activity against Leucyl-tRNA synthetase from staphylococcus aureus WCUH29; no inhibition
Isoleucine--tRNA ligase = biological target: T3, Isoleucine--tRNA ligase (Staphylococcus aureus, UniProt P41972); experiment: Compound was evaluated for its inhibitory activity against Isoleucyl-tRNA synthetase from staphylococcus aureus WCUH29
T3 sequence (P41972 whole entry): T1 sequence (whole entry)

Staphylococcus aureus [5] = experiment: Compound (100 uM) was evaluated for its inhibitory activity against VRS (valyl tRNA synthetase) from staphylococcus aureus WCUH29
Streptococcus pneumoniae [6] = experiment: Compound was evaluated for the antibacterial activity against Streptococcus pneumoniae ERY2; assay type: functional
In short: (§1)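 Broth microdilution MIC. Compounds in DMSO, diluted 1:10 in water to a 256 µg mL-1 stock, then serially diluted in supplemented cation-adjusted Mueller Hinton broth. Each well received an equal volume of isolate suspension (~1 × 10^6 cfu mL-1). Final concentrations were 0.06–64 µg mL-1. Plates were incubated at 35 °C in ambient air for 18–24 h, and the MIC was read with a mirror reader.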

Enterococcus faecalis [7] = experiment: Compound was evaluated for the antibacterial activity against Enterococcus faecalis 7; assay type: functional; in short: as §1
Escherichia coli [8] = experiment: Compound was evaluated for the antibacterial activity against Escherichia coli 120 AcrAB-; assay type: functional; in short: as §1
Escherichia coli [9] = experiment: Compound was evaluated for the antibacterial activity against Escherichia coli 763 AcrABEFD; assay type: functional; in short: as §1
Streptococcus pneumoniae [10] = experiment: Compound was evaluated for the antibacterial activity against Streptococcus pneumoniae 1629; assay type: functional; in short: as §1
Staphylococcus aureus [11] = experiment: Compound was evaluated for the antibacterial activity against Staphylococcus aureus WCUH 29; assay type: functional; in short: as §1
[12] = Compound was evaluated for its inhibitory activity against VRS (valyl tRNA synthetase) from staphylococcus aureus WCUH29
Moraxella catarrhalis = experiment: Compound was evaluated for the antibacterial activity against Moraxella catarrhalis 1502; assay type: functional; in short: as §1
Enterococcus faecalis [13] = experiment: Compound was evaluated for the antibacterial activity against Enterococcus faecalis 1; assay type: functional; in short: as §1
Streptococcus pneumoniae [14] = experiment: Compound was evaluated for the antibacterial activity against Streptococcus pneumoniae N1387; assay type: functional; in short: as §1
Haemophilus influenzae [15] = experiment: Compound was evaluated for the antibacterial activity against Haemophilus influenzae NEMC1; assay type: functional; in short: as §1
Haemophilus influenzae [16] = experiment: Compound was evaluated for the antibacterial activity against Haemophilus influenzae Q1; assay type: functional; in short: as §1
Staphylococcus aureus [17] = experiment: Compound was evaluated for the antibacterial activity against Staphylococcus aureus oxford; assay type: functional; in short: as §1
[18] = system: Leucine--tRNA ligase (Staphylococcus aureus); experiment: Compound (100 uM) was evaluated for its inhibitory activity against Leucyl-tRNA synthetase from staphylococcus aureus WCUH29
[19] = biological target: T4, Isoleucyl-tRNA synthetase (Rattus norvegicus) (UniProt O35880); experiment: Compound (100 uM) was evaluated for its inhibitory activity against Isoleucyl-tRNA synthetase from rat liver
T4 sequence (whole entry): T2 sequence (O35880 whole entry)

[20] = system: Leucine--tRNA ligase (Staphylococcus aureus); experiment: Compound (10 uM) was evaluated for its inhibitory activity against Leucyl-tRNA synthetase from staphylococcus aureus WCUH29; no inhibition
Staphylococcus aureus [21] = experiment: Compound (10 uM) was evaluated for its inhibitory activity against VRS (valyl tRNA synthetase) from staphylococcus aureus WCUH29; no inhibition

- inhibition (Staphylococcus aureus [1]): inactive
- inhibition [2]: 46%
- pIC50 [3]: 6.30
- inhibition [4]: inactive
Compound: CC[C@H](C)[C@H](NC(=O)OCc1ccccc1)C(=O)NS(=O)(=O)CC(=O)N[C@@]1(C(=O)OC)[C@@H](OC(=O)[C@@H](NC(=O)OCc2ccccc2)[C@@H](C)CC)C[C@H]2C(C(N)=O)=CN(C)C[C@H]21

- inhibition (Staphylococcus aureus [1]): inactive
- pIC50 (Isoleucine--tRNA ligase): 5.49
- pIC50 [3]: 4.65
Compound: CC[C@H](C)CC(=O)NS(=O)(=O)CC(=O)N[C@]1(C(=O)O)[C@@H]2CN(C)C=C(C(N)=O)[C@@H]2C[C@@H]1O

- pIC50 (Isoleucine--tRNA ligase): 4.84
- pIC50 [3]: 5.21
- inhibition (Staphylococcus aureus [5]): 65%
Compound: CC[C@H](C)CC(=O)NS(=O)(=O)CC(=O)N[C@@]1(C(=O)O)[C@@H](OC(=O)C[C@@H](C)CC)C[C@H]2C(C(N)=O)=CN(C)C[C@H]21

- MIC (Streptococcus pneumoniae [6]): 16 µg/mL (≈ 32.7 µM)
- MIC (Enterococcus faecalis [7]): > 64 µg/mL
- MIC (Escherichia coli [8]): > 64 µg/mL
- MIC (Escherichia coli [9]): > 64 µg/mL
- MIC (Streptococcus pneumoniae [10]): 32 µg/mL (≈ 65.4 µM)
- MIC (Staphylococcus aureus [11]): > 64 µg/mL
- pIC50 [12]: 6.54
- pIC50 (Isoleucine--tRNA ligase): 6.04
- pIC50 [3]: 7.17
- MIC (Moraxella catarrhalis): > 64 µg/mL
- MIC (Enterococcus faecalis [13]): > 64 µg/mL
- MIC (Streptococcus pneumoniae [14]): 64 µg/mL (≈ 131 µM)
- MIC (Haemophilus influenzae [15]): 64 µg/mL (≈ 131 µM)
- MIC (Haemophilus influenzae [16]): 64 µg/mL (≈ 131 µM)
- MIC (Staphylococcus aureus [17]): > 64 µg/mL
Compound: CC(C)C[C@H](N)C(=O)NS(=O)(=O)CC(=O)N[C@]1(C(=O)O)[C@@H]2CN(C)C=C(C(N)=O)[C@@H]2C[C@@H]1O

- MIC (Streptococcus pneumoniae [6]): 64 µg/mL (≈ 131 µM)
- MIC (Enterococcus faecalis [7]): > 64 µg/mL
- MIC (Escherichia coli [8]): > 64 µg/mL
- MIC (Escherichia coli [9]): > 64 µg/mL
- MIC (Streptococcus pneumoniae [10]): > 64 µg/mL
- MIC (Staphylococcus aureus [11]): > 64 µg/mL
- pIC50 [12]: 6.90
- pIC50 (Isoleucine--tRNA ligase): 7.85
- pIC50 [3]: 8.38
- MIC (Moraxella catarrhalis): > 64 µg/mL
- MIC (Enterococcus faecalis [13]): > 64 µg/mL
- MIC (Streptococcus pneumoniae [14]): > 64 µg/mL
- MIC (Haemophilus influenzae [15]): 64 µg/mL (≈ 131 µM)
- MIC (Haemophilus influenzae [16]): 64 µg/mL (≈ 131 µM)
- MIC (Staphylococcus aureus [17]): > 64 µg/mL
Compound: CC[C@H](C)[C@H](N)C(=O)NS(=O)(=O)CC(=O)N[C@]1(C(=O)O)[C@@H]2CN(C)C=C(C(N)=O)[C@@H]2C[C@@H]1O

- inhibition [18]: 13%
- inhibition (Staphylococcus aureus [1]): inactive
- inhibition [2]: 23%
- inhibition [19]: 25%
Compound: CC[C@H](C)CC(=O)NS(=O)(=O)CC(=O)N[C@]1(C(=O)OC)[C@@H]2CN(C)C=C(C(N)=O)[C@@H]2C[C@@H]1O

- inhibition [20]: inactive
- inhibition (Staphylococcus aureus [21]): inactive
- pIC50 (Isoleucine--tRNA ligase): 6.92
- pIC50 [3]: 7.60
Compound: CC[C@H](C)[C@H](N)C(=O)NS(=O)(=O)CC(=O)N[C@]1(C(=O)OCc2ccccc2)[C@@H]2CN(C)C=C(C(N)=O)[C@@H]2C[C@@H]1O

- pIC50 [12]: 7.52
- pIC50 (Isoleucine--tRNA ligase): 7.43
- pIC50 [3]: 8.54
Compound: CC(C)[C@H](N)C(=O)NS(=O)(=O)CC(=O)N[C@]1(C(=O)O)[C@@H]2CN(C)C=C(C(N)=O)[C@@H]2C[C@@H]1O

- inhibition (Staphylococcus aureus [1]): inactive
- inhibition [2]: 18%
- inhibition [4]: inactive
- inhibition [19]: 9%
Compound: CC[C@H](C)CC(=O)NS(=O)(=O)CC(=O)N[C@@]1(C(=O)OC)[C@@H](OC(=O)C[C@@H](C)CC)C[C@H]2C(C(N)=O)=CN(C)C[C@H]21

- inhibition (Staphylococcus aureus [1]): 6%
- inhibition [2]: 19%
- inhibition [4]: inactive
- inhibition [19]: 20%
Compound: CC[C@H](C)CC(=O)NS(=O)(=O)CC(=O)N[C@@]1(C(=O)OCc2ccccc2)[C@@H](OC(=O)C[C@@H](C)CC)C[C@H]2C(C(N)=O)=CN(C)C[C@H]21

- pIC50 (Isoleucine--tRNA ligase): 7.22
- pIC50 [3]: 7.77
- inhibition (Staphylococcus aureus [5]): 40%
Compound: CC[C@H](C)[C@H](N)C(=O)NS(=O)(=O)CC(=O)N[C@]1(C(=O)OC)[C@@H]2CN(C)C=C(C(N)=O)[C@@H]2C[C@@H]1O
